Data set [1] has as its target T1, hERG (KCNH2) (Homo sapiens, UniProt Q12809). As to the kind of experiment: Inhibition of human ERG at 30 uM by patch clamp assay. The essentials:
(§1)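 hERG potassium channel inhibition measured by patch clamp, performed by MDS Pharma Services. Read-out is % inhibition at a single test concentration.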

Data set [2] addresses T2, 5-hydroxytryptamine receptor 3A (Homo sapiens) (UniProt P46098).
T2 sequence (whole entry): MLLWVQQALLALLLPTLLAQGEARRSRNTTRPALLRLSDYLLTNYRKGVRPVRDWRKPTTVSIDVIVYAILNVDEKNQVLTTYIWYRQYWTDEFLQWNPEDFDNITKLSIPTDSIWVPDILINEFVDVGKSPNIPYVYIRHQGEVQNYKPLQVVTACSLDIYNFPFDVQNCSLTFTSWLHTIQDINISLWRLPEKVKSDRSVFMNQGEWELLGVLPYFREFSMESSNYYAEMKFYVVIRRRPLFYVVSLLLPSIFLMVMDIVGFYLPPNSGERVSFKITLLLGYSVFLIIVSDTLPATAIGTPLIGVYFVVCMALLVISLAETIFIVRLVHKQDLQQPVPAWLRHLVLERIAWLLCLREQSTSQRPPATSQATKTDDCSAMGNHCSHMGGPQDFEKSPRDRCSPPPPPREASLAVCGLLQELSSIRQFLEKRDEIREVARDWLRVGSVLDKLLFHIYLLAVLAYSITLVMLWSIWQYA
As to the kind of experiment: Binding affinity to 5HT3 receptor at 1 uM by radioligand displacement assay. The essentials: (§2)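 Competitive radioligand binding run by MDS Pharma Services on a serotonin receptor panel. Test compound at 1 µM. Read-out is % displacement of radioligand from each receptor complex.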

Data set [3] has as its target T3, 5-hydroxytryptamine receptor 6 (Homo sapiens, UniProt P50406). As to the kind of experiment: Antagonist activity at human recombinant 5HT6 receptor expressed in HEK293 cells assessed as inhibition of serotonin-induced cAMP production. It is filed as functional, cell-based. Summed up: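 HEK293 cells stably expressing recombinant human 5-HT6R, stimulated with serotonin. cAMP from adenylyl cyclase measured by LANCE. Compounds screened at 5 and 10 μM. IC50 determined for compounds giving more than 50% inhibition of cAMP synthesis at 5 μM.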

Data set [4] deals with T4, 5-hydroxytryptamine receptor 2C (Homo sapiens) (UniProt P28335).
T4 sequence (whole entry): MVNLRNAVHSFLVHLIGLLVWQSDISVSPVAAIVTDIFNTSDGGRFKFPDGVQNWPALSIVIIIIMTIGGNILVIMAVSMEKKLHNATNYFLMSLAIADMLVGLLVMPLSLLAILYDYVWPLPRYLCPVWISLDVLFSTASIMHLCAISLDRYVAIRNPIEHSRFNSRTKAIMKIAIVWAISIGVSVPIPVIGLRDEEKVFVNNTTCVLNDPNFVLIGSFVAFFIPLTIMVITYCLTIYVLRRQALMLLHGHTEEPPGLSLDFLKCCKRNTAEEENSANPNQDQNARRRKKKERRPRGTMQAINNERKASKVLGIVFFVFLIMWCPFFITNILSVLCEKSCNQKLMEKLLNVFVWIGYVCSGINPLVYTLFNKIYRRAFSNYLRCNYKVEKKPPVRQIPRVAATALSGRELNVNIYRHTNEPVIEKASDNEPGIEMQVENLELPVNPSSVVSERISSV
As to the kind of experiment: Binding affinity to 5HT2C receptor at 1 uM by radioligand displacement assay. The essentials: as §2

Data set [5] has as its target T3, 5-hydroxytryptamine receptor 6. Kind of data set: Binding affinity to human recombinant 5HT6 receptor expressed in HEK293 cells by radioligand displacement assay. It is filed as cell-based. The essentials: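 Competitive radioligand binding at the 5-HT6 receptor, run by MDS Pharma Services as part of a serotonin receptor panel. IC50 and Ki values derived.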
Data set [6] concerns the target 5-hydroxytryptamine receptor 4 (Homo sapiens) (UniProt Q13639). Kind of data set: Binding affinity to 5HT4 receptor at 1 uM by radioligand displacement assay. Summed up: as §2
Data set [7] addresses 5-hydroxytryptamine receptor 1B (Homo sapiens) (UniProt P28222). Kind of data set: Binding affinity to 5HT1B receptor at 1 uM by radioligand displacement assay. Summed up:
as §2

In data set [8] the target is 5-hydroxytryptamine receptor 2B (Homo sapiens) (UniProt P41595). Kind of data set: Binding affinity to 5HT2B receptor at 1 uM by radioligand displacement assay. Summed up:
as §2

The target of data set [9] is T3, 5-hydroxytryptamine receptor 6. As to the kind of experiment: Binding affinity to human recombinant 5HT6 receptor expressed in HEK293 cells at 1 uM by radioligand displacement assay. Type of data set: cell-based. Summed up:
as §2

Data set [10] concerns the target 5-hydroxytryptamine receptor 2A (Homo sapiens) (UniProt P28223). As to the kind of experiment: Binding affinity to 5HT2A receptor at 1 uM by radioligand displacement assay. The essentials: as §2
Data set [11] addresses T5, 5-hydroxytryptamine receptor 1A (Homo sapiens) (UniProt P08908).
T5 sequence (whole entry): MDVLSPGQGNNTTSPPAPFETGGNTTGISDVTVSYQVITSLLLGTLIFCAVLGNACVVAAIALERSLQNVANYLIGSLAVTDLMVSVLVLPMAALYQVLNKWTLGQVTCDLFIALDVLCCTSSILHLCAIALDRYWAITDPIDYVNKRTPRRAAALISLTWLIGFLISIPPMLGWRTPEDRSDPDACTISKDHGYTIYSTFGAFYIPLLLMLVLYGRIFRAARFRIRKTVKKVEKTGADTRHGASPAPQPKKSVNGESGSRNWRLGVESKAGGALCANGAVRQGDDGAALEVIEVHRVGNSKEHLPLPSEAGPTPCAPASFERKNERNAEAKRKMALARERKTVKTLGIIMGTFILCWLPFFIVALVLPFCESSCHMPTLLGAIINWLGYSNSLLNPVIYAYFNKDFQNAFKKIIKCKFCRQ
As to the kind of experiment: Binding affinity to 5HT1A receptor at 1 uM by radioligand displacement assay. The essentials: as §2

Data set [12] has as its target 5-hydroxytryptamine receptor 7 (Homo sapiens) (UniProt P34969). Kind of data set: Binding affinity to 5HT7 receptor at 1 uM by radioligand displacement assay. Summed up: as §2
For data set [13], the target named is T1, hERG (KCNH2). Kind of data set: Inhibition of human ERG at 15 uM by patch clamp assay. The essentials:
as §1

Two molecules from ChEMBL document CHEMBL1177669, “Synthesis and biological study of 3-(phenylsulfonyl)thieno[2,3-e][1,2,3]triazolo[1,5-a]pyrimidines as potent and selective serotonin 5-HT6 receptor antagonists” (Bioorg Med Chem, 2010) can be followed below.

T3 sequence (P50406 whole entry): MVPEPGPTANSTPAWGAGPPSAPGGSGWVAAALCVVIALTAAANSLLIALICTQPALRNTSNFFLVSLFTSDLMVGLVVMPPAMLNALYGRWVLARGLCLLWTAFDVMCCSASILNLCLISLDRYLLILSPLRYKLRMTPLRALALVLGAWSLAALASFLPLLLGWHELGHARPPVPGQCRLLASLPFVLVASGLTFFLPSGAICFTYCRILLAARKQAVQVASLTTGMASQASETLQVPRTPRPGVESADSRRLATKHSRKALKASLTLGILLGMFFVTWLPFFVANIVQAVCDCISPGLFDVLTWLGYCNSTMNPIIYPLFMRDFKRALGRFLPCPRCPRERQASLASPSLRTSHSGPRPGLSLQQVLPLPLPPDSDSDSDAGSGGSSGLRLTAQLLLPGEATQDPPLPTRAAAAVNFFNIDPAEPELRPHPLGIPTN
5-hydroxytryptamine receptor 1B (Homo sapiens), sequence (P28222 whole entry): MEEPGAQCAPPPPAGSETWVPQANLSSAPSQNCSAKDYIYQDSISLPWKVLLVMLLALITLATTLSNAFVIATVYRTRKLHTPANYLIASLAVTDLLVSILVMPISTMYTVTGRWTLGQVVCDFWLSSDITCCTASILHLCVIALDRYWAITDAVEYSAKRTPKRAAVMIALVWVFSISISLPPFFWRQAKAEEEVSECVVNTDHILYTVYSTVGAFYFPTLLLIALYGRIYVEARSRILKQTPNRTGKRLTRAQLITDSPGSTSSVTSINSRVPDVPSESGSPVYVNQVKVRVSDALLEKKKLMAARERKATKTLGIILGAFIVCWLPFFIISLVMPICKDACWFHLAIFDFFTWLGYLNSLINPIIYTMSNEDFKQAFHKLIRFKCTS
T1 sequence (Q12809 whole entry): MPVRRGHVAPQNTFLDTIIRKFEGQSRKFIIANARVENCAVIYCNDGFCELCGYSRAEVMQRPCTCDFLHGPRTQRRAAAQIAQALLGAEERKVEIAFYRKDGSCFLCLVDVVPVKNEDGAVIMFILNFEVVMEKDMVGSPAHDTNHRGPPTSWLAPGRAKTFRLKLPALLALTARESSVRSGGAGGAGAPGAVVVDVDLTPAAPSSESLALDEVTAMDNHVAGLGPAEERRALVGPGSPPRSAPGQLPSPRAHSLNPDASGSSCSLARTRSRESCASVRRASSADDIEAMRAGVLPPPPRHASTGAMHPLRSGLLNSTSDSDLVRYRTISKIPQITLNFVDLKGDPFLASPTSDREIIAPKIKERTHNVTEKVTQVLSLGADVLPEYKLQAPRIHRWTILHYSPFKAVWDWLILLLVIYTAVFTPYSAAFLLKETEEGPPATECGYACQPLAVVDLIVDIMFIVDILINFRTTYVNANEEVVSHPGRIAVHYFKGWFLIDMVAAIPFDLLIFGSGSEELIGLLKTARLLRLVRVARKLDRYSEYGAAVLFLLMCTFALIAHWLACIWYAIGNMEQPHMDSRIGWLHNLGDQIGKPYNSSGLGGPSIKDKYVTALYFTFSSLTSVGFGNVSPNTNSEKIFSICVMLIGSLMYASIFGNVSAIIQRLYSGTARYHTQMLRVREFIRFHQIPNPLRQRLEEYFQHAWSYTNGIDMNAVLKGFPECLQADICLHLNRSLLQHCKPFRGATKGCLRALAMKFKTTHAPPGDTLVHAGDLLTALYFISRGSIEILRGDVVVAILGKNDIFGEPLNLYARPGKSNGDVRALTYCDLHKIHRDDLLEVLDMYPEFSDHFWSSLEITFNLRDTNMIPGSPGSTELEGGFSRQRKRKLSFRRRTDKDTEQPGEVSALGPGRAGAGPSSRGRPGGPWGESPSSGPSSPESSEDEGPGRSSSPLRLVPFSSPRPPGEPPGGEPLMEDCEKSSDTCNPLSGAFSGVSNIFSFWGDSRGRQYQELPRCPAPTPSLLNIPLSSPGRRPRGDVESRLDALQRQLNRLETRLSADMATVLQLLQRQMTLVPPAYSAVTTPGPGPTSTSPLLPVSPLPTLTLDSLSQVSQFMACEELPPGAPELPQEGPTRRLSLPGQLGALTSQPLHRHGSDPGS
5-hydroxytryptamine receptor 4 (Homo sapiens), sequence (Q13639 whole entry): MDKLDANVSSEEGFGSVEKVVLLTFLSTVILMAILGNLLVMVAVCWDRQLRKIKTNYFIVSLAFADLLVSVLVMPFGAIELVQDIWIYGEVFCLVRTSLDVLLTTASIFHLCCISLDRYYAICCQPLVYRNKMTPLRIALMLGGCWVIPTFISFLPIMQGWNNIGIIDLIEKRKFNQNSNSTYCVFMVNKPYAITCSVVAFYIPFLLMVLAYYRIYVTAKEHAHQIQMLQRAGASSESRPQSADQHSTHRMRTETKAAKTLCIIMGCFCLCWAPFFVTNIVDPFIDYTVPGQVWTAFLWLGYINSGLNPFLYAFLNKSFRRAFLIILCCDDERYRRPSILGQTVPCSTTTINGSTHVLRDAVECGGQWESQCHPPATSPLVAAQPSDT
5-hydroxytryptamine receptor 2B (Homo sapiens), sequence (P41595 whole entry): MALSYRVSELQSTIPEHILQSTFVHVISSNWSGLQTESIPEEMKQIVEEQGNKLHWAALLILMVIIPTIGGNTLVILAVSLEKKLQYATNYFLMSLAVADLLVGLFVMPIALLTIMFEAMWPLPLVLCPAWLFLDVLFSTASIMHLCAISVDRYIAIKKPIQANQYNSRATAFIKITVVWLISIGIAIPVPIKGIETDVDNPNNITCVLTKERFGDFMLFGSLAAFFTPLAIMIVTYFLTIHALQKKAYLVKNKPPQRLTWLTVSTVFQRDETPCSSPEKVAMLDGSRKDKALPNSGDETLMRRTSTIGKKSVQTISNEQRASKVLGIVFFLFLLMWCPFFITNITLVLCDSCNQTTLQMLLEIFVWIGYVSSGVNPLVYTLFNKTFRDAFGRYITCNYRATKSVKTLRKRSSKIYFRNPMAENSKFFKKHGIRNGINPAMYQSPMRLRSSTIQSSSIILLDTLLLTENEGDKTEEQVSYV
5-hydroxytryptamine receptor 7 (Homo sapiens), sequence (P34969 whole entry): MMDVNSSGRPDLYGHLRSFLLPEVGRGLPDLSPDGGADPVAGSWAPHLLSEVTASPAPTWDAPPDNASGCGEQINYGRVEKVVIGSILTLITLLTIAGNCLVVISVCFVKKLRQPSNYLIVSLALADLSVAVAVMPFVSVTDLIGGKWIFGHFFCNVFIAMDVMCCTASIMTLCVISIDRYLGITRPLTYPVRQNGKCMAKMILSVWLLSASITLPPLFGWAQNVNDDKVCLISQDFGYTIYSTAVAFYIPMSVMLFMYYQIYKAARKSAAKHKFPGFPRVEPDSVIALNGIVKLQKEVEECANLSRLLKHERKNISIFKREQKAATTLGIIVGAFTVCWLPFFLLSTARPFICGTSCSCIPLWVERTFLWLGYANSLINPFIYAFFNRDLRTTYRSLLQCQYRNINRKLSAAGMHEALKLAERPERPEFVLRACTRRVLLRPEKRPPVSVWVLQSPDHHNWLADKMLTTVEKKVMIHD
5-hydroxytryptamine receptor 2A (Homo sapiens), sequence (P28223 whole entry): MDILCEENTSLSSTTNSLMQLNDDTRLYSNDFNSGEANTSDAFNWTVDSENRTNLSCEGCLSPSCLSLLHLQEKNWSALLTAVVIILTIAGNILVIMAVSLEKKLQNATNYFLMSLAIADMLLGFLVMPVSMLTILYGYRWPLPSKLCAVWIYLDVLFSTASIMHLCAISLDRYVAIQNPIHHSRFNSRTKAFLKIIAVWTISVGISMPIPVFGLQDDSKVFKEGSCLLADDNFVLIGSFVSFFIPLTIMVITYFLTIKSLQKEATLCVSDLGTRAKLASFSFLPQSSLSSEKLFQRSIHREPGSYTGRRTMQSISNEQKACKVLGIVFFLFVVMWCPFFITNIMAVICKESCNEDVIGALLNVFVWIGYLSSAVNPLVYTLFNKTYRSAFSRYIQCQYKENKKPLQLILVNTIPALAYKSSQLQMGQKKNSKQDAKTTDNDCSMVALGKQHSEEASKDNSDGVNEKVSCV

Regarding `CN(Cc1ccccc1)c1nc2c(S(=O)(=O)c3cccc(Cl)c3)nnn2c2ccsc12`, the inhibition at 30 µM on hERG (KCNH2) [1] was found to be 20%. Moreover, the Activity in [2] is -3%; in [4], 15%; in [6], 41%; in data set [7] it was 3%; in data set [8], 46%; in data set [9], 106%. For the same molecule, the Activity in data set [10] was determined as 50%; in data set [11], 9%; in [12], 6%. Besides, the IC50 in [3] came out at 920 nM; in data set [5] it was 7.5 nM. In data set [5], the Ki is 3.5 nM.
In the case of `CN(Cc1ccccc1)c1nc2c(S(=O)(=O)c3ccccc3)nnn2c2ccsc12`, the Activity was -7% in data set [2]; 2% in [4]; 33% in data set [6]; 1% in data set [7]; 12% in data set [8]; 103% in [9]. Further, the values for the Activity in data set [10], in [11] and in data set [12] were 15%, 2% and -2%, respectively. Moreover, the values for the IC50 in data set [3] and in data set [5] were 170 nM and 5 nM, respectively. Besides, the Ki in data set [5] is 2.3 nM. Besides, on hERG (KCNH2) [13], the inhibition at 15 µM was 20%.
